# Screening data (PubChem)
# Shown are actives, neighbours in structure and some others; about 4.1% of the full set was active somewhere.
# Cl transport mod: modulates chloride dependent transport by human KCC2. B-score of Tl+ flux slope (higher = more flux/activation; lower = inhibition) at 10 µM. KCC2 cells, thallium flux FluoZin-2 fluorescence. Q9H2X9. 190,000 compounds, 2.2% hits;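 active means thallium flux slope and its plate-corrected score both differing from the plate sample mean at a set confidence after two filtering rounds, in either direction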;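 further: slope of fluorescence scaled to starting intensity during 10 to 20 s after thallium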
# KCNQ1 pot: potentiators or activators of human KCNQ1 potassium channel; 310,000 compounds, 0.35% hits; B-score at 10 µM; AID 2648; CHO-K1 KCNQ1, thallium flux FluxOR fluorescence; active compounds read high; P51787;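 active means fluorescence ratio B-score, a plate-corrected score, at least three library SD, with initial intensity B-score within 5 SD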
#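 Doses: Single concentration per compound, DMSO matched to controls | Test system: KCNQ1-transfected CHO-K1 cells | Timing: 90 min dye loading and 20 min compound exposure, both at room temperature | Measured by: Kinetic FluxOR thallium fluorescence, 10-s 1-Hz baseline, 110-s post-stimulus read | Medium: Assay buffer with matched DMSO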
# KCNK9 inh: inhibitors of human KCNK9 two-pore domain potassium channel; 310,000 compounds, 1.2% hits; HEK293 KCNK9, FluxOR thallium flux fluorescence; active compounds read low; Q9NPC2; B-score at 10 µM;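 active means ratio B-score over 3 SD below the library mean, with starting fluorescence within 5 SD of its mean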;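 further: negative B-score means less thallium flux so channel inhibition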
# KCNK3 inh: human KCNK3 channel inhibition, primary screen | O14649 | CHO-KCNK3 thallium flux, FluxOR fluorescence; active compounds read low | B-score at 10 µM | AID 602410 | 340,000 compounds, 0.84% hits;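 active means B-score under library mean minus 4 SD, starting fluorescence ratio at most library mean plus 5 SD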;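 further: more negative B-score means stronger inhibition of thallium flux through KCNK3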
# hERG rescue: compounds protecting human hERG from proarrhythmic drug block; CHO-hERG, FluxOR thallium flux, dofetilide IC70 present; activation (rescue from dofetilide block), less the hit threshold, % at 10 µM; Q12809; 310,000 compounds, 0.51% hits;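 active means activation above the mean of controls blocked by dofetilide plus 5 SD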;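 further: thallium influx through hERG after potassium depolarization seen as dye fluorescence rise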
# Target sequence (Q12809 whole entry, looked up): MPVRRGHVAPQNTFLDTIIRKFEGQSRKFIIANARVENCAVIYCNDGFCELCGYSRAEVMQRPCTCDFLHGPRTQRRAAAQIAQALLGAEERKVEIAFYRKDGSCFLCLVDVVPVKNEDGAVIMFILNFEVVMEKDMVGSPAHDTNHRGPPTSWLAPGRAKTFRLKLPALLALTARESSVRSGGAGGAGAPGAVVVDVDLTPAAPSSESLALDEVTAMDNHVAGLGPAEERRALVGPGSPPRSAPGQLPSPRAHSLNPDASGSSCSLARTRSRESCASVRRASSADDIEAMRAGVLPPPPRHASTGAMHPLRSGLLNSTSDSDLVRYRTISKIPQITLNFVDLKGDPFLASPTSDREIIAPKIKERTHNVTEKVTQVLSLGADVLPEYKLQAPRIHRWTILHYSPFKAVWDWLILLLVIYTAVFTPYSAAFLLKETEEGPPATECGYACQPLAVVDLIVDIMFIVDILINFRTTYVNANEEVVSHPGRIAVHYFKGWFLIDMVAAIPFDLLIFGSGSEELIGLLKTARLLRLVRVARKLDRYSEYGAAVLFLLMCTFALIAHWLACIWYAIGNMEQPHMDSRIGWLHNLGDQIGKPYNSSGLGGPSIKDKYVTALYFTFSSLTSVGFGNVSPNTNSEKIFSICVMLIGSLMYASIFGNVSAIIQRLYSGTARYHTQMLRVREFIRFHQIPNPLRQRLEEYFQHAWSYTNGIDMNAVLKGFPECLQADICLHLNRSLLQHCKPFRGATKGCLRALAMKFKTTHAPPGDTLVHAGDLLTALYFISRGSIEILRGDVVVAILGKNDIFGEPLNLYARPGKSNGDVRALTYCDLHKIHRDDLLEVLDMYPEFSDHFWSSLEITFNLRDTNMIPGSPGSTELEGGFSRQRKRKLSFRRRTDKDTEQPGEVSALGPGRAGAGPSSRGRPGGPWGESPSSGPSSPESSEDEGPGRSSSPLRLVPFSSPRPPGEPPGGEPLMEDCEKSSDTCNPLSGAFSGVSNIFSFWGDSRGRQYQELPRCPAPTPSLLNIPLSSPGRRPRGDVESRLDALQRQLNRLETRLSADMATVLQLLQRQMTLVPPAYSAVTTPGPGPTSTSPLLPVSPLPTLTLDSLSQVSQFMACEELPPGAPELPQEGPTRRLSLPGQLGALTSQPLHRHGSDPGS
# KCNQ1 block: inhibitors of human KCNQ1 potassium channel. B-score at 10 µM. CHO-K1 KCNQ1, FluxOR thallium flux fluorescence; active compounds read high. AID 2642. 310,000 compounds, 1.3% hits. P51787;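 active means compounds whose thallium flux B-score, printed positive for inhibition, exceeds three library SD while starting fluorescence stays within three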;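 further: channel opened by potassium depolarization with thallium stimulus after 20 min compound exposure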
# KCNK3 confirm: confirmation of human KCNK3 two-pore domain potassium channel inhibitors; shares compounds with KCNK3 inh; CHO-KCNK3 thallium flux, FluxOR fluorescence; 0% buffer, 100% carvedilol maximal block; ratio percent of control, % at 10 µM; 2,400 compounds, 99% hits;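 active means ratio percent of control, averaged over triplicates, above buffer control mean plus 5 SD, cut at about 64% in these data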;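 further: ratio is the fluorescence rise from min to max over baseline after thallium stimulus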
# KCNK3 uninduced: KCNK3 inhibitor counter-screen hit in non-induced cells. shares compounds with KCNK3 inh. non-induced KCNK3 parental cells, FluxOR thallium flux; active compounds read low. thallium flux ratio (lower = more inhibition) at 10 µM. 2,400 compounds, 40% hits. AID 651747;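 active means thallium flux ratio, averaged over three wells, more than 5 SD below the buffer control mean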;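 further: host cells are CHO cells without KCNK3 induction; ratio is peak minus trough fluorescence over baseline then normalized to buffer controls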
# * = called active by the depositor; i = inactive; . = not tested or not shown.
SMILES,Cl transport mod,KCNQ1 pot,KCNK9 inh,KCNK3 inh,hERG rescue,KCNQ1 block,KCNK3 confirm,KCNK3 uninduced
CC(=NNC(=O)C(C)SC(C)C(=O)NN=C(C)c1cccnc1)c1cccnc1 (centres undefined),.,.,.,i,.,.,.,.
Cc1ccc(NC(=O)c2cc(C)nc3ccccc23)c(Br)c1,.,i,-7.99*,-10.2*,0.8,i,94.0*,i
CCc1ccc(-c2cc(C)no2)cc1S(=O)(=O)NCc1ccccc1OC,.,i,i,-11.4*,-9.7,i,97.7*,i
COc1ccccc1C(=O)NCCC(=O)N1CC(C)OC(C)C1 (centres undefined),.,.,.,i,.,.,.,.
NC(=O)c1sc(=S)n2c1[nH]c(=O)c1sccc12,0.137,i,i,i,-5.9,i,.,.
O=S(=O)(NCCCc1ccccc1)c1ccccc1,-1.97,i,i,i,-7.9,i,.,.
CCc1cc(CN2CCOCC2)c(NC(=O)c2ccccc2)s1,-0.52,i,i,-9.27*,-12.7,i,102.0*,i
CN(C)CCCN=Cc1c(O)n(Cc2ccccc2)c(=O)c2ccccc12,.,i,-7.2*,-11.5*,-11.1,i,97.7*,i
O=C1c2cccc3c([N+](=O)[O-])ccc(c23)C(=O)N1c1nccs1,-0.562,i,i,i,-24.3,i,.,.
O=C(OCCOc1ccc(Br)cc1)c1ccc(Cl)nc1,0.386,i,i,-10.6*,-6.8,i,69.3*,i
CN(CCC#N)C(=O)CSc1ncnc2sc(-c3ccccc3)cc12,0.556,i,i,i,-3.9,i,.,.
CCSc1nnc(NC(=O)CN2C(=O)N(C)C3(CCCCC3)C2=O)s1,.,.,.,i,.,.,.,.
O=C(Nc1ccc(Cl)cn1)C1CCCN(c2ncnc3c2nc2n3CCCCC2)C1 (centres undefined),.,i,i,i,-15.1,i,.,.
CCN1C(=O)/C(=C/c2cccs2)SC1=Nc1ccc(OC)cc1,1.55,i,i,i,-10.1,i,.,.
Cc1onc(-c2ccccc2)c1C(=O)OCCOc1ccc([N+](=O)[O-])cc1[N+](=O)[O-],.,i,i,-10.2*,-13.2,i,92.0*,i
O=C(c1ccc(F)cc1)N1CCN(S(=O)(=O)c2ccc(Br)cc2)CC1,.,i,i,i,-6.8,i,.,.
CCC(C(=O)NCCc1c[nH]c2ccc(C)cc12)c1ccccc1 (centres undefined),.,i,-7.75*,-8.81*,-2.5,i,110.0*,i
COCc1nnc(NC(=O)c2cc(OC)c(OC)cc2[N+](=O)[O-])s1,0.986,i,i,i,0.8,i,.,.
COc1ccc(Oc2nc(C)cc(C)c2S(C)(=O)=O)cc1,2.57,i,i,i,-9.6,i,.,.
COc1ccc2c(c1)c(C(C)=O)c(C)n2-c1ccccc1OC,.,i,i,i,-9.8,i,.,.
Nc1ccc(Cl)c(-c2nc3ncccc3o2)c1,.,i,i,-11.3*,-4.0,i,88.0*,i
CC(=O)Nc1cc(C(=O)OC(C(=O)c2ccccc2)c2ccccc2)ccc1C (centres undefined),-0.251,i,i,-10.1*,-18.6,i,79.3*,i
CC(C)(C)NC(=O)c1cc(NC(=O)c2cccs2)cc(NC(=O)c2cccs2)c1,.,i,-7.19*,-10.8*,-8.3,i,100.3*,i
Cc1ccc(CNC(=O)C2CCC(=O)N(CCc3cccc(F)c3)C2)cc1 (centres undefined),.,i,i,i,-15.1,i,.,.
COc1ccc(C)cc1S(=O)(=O)N1CCN(c2cccc(C(F)(F)F)c2)CC1,1.23,i,i,-10.5*,-7.1,i,103.0*,i
